In one series the target is CYP2D6 (Homo sapiens, UniProt P10635). Briefly: (§1) Inhibition of CYP2D6 in human liver microsomes at 10 uM measured after 20 mins in presence of NADPH by LC/MS/MS analysis relative to control. The series is classed as ADME. To be noted: liver microsomes. The procedure, abridged: (§2)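 CYP isoforms 1A2, 2D6, 3A4, 2C9 and 2C19 were tested at 1 and 10 µM. Results are % inhibition compared with a no-inhibitor control, run in triplicate.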

Series [1] in a line: Metabolic stability in Guinea pig liver microsomes assessed as parent compound remaining at 1 uM after 60 mins in presence of NADPH by LC/MS/MS analysis. To be noted: read-out: Stability. The series is classed as ADME, Cavia porcellus, microsome. The procedure, abridged:
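Compound at 1.0 µM was incubated with liver microsomes (1.0 mg/mL protein) at 37 °C for 60 min. Samples were analysed by LC/MS/MS as % parent remaining. Run in triplicate.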

For another series, the target named is CYP2C9 (Homo sapiens, UniProt P11712). As to the kind of experiment: Inhibition of CYP2C9 in human liver microsomes at 10 uM measured after 20 mins in presence of NADPH by LC/MS/MS analysis relative to control. The series is classed as ADME. The procedure, abridged: as §2
CYP2C9, sequence (P11712 whole entry): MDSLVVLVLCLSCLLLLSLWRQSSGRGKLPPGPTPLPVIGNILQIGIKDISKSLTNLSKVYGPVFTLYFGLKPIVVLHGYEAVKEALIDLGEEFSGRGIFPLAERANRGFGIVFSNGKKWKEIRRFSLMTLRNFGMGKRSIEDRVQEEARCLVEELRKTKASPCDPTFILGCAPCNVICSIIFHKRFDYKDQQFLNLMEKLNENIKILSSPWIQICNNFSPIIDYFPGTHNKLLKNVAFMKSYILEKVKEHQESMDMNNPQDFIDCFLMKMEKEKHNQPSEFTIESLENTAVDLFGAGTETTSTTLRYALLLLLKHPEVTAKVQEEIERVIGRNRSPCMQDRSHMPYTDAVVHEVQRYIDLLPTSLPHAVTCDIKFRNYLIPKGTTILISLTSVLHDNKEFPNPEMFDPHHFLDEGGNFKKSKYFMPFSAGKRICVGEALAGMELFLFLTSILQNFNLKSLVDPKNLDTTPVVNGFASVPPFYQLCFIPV
Series [2] can be described thus: Tmax in Sprague-Dawley rat at 10 mg/kg, po. Format: ADME, organism-based. To be noted: in vivo. An outline of the steps:
(§3)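 Male Sprague-Dawley rats were dosed orally as a 0.5% methylcellulose suspension. Cmax, AUC0-24, Tmax, T1/2 and %F were determined. Values are mean ± SD, n = 3.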

The target in series [3] is Prostaglandin G/H synthase 1 (Homo sapiens, UniProt P23219). Briefly: Inhibition of COX1 in human U937 cells assessed as decrease in PGE2 release using arachidonic acid as substrate preincubated for 15 mins followed by arachidonic acid addition measured after 5 mins. Format: cell-based.
Prostaglandin G/H synthase 1, sequence (P23219 whole entry): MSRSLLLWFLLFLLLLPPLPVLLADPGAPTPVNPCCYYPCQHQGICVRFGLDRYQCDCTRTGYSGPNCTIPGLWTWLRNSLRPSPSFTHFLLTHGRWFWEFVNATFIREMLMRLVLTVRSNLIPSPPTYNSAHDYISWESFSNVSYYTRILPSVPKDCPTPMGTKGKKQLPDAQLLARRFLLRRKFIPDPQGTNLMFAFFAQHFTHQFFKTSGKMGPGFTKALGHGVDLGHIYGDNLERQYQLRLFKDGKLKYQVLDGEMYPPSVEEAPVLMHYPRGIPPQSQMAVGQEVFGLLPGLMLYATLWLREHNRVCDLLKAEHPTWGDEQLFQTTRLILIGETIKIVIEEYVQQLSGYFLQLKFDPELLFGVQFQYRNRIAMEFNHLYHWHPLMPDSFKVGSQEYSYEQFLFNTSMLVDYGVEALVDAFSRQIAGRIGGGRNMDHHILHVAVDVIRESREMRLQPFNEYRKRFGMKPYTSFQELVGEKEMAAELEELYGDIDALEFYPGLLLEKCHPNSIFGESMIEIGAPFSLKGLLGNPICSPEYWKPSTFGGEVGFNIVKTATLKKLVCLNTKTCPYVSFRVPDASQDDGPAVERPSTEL
Series [4] can be described thus: Half life in Sprague-Dawley rat at 10 mg/kg, po. To be noted: in vivo. The series is classed as ADME, organism-based. The procedure, abridged:
as §3

A short description of series [5]: Cmax in Sprague-Dawley rat at 10 mg/kg, po. The series is classed as ADME, organism-based. Details: dose 10 mg/kg, route oral; call rule not given here. To be noted: in vivo. An outline of the steps: as §3
The target of a further series is CYP3A4 (Homo sapiens, UniProt P08684). Briefly: Inhibition of CYP3A4 in human liver microsomes at 10 uM measured after 20 mins in presence of NADPH by LC/MS/MS analysis relative to control. The series is classed as ADME. The procedure, abridged:
as §2

For series [6], the target named is T1, Prostaglandin E synthase (Homo sapiens) (UniProt O14684).
T1 sequence (whole entry): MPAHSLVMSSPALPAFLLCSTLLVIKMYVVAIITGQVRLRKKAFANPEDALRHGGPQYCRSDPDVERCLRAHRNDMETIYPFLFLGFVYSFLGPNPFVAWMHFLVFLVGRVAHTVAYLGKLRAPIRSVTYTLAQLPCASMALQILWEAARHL
Briefly: Inhibition of recombinant human mPGES-1 expressed in CHO cells assessed as reduction in PGE2 formation at 1 uM using PGH2 a substrate preincubated for 10 mins followed by substrate addition measured after 1 min relative to control. Format: cell-based. An outline of the steps:
(§4)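 mPGES-1 enzyme inhibition. % inhibition values are means of two experiments in duplicate. IC50 values were derived from graphs of at least two experiments in duplicate.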

The target of a further series is Cytochrome P450 2D6 (Homo sapiens, UniProt P10635). The series is described as §1. The series is classed as ADME. To be noted: microsomes, 20 min, 10 µM. An outline of the steps: as §2
Cytochrome P450 2D6, sequence (P10635 whole entry): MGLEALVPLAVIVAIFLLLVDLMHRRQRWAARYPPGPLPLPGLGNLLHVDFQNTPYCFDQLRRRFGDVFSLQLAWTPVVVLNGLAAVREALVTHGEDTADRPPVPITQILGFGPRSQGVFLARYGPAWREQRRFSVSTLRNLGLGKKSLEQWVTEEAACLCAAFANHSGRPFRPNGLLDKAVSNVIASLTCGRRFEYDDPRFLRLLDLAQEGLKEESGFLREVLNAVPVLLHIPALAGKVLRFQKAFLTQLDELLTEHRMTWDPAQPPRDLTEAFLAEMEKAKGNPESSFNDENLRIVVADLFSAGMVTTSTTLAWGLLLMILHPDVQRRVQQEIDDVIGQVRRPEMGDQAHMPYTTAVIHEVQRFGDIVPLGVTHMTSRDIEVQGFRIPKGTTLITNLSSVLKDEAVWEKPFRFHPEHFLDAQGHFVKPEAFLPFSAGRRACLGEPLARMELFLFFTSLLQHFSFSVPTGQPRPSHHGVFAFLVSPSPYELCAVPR
Series [7] concerns the target T2, COX2 (Homo sapiens, UniProt P35354).
T2 sequence (P35354 whole entry): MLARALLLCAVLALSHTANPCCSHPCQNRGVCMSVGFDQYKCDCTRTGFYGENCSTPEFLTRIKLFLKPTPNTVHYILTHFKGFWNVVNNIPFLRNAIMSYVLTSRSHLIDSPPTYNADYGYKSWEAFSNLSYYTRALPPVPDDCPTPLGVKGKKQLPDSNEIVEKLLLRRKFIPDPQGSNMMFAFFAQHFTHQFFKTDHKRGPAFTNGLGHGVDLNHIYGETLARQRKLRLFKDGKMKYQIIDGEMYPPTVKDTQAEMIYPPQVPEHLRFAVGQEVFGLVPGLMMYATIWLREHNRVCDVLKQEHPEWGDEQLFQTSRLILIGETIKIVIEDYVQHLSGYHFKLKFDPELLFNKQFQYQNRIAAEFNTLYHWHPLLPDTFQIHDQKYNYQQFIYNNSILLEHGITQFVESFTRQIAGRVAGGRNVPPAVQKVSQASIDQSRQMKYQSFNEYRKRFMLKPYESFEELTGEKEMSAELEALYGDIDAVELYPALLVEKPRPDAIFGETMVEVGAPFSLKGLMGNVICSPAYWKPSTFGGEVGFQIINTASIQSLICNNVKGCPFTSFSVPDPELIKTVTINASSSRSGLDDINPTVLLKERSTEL
As to the kind of experiment: Inhibition of recombinant human N-terminal His-tagged COX2 expressed in baculovirus infected Sf21 insect cells assessed as decrease in PGE2 release at 1 uM using arachidonic acid as substrate preincubated for 15 mins followed by arachidonic acid addition measured after 5 mins relative to control. To be noted: probe arachidonic acid.

A short description of series [8]: Drug uptake in CSF of Dunkin Hartley guinea pig model of LPS-induced thermal hyperalgesia pain at 200 mg/kg, po qd measured 7 hrs post dose by LC/MS/MS analysis. Format: ADME, organism-based, Cavia porcellus, Cerebrospinal fluid. To be noted: read-out: Drug uptake. The procedure, abridged:
(§5)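 In the guinea pig LPS thermal hyperalgesia model, plasma and CSF drug levels were measured at the pharmacodynamic time point after oral dosing. Concentrations are means of n = 8 animals per dose group.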

Series [9] is described as follows: Tmax in Guinea pig at 100 mg/kg, po. To be noted: in vivo. The series is classed as ADME, organism-based, Cavia porcellus. The procedure, abridged:
(§6)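 Single oral dose given to guinea pigs as a 0.5% methylcellulose suspension. Values are mean ± SD, n = 3.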

A short description of series [10]: AUC (0 to 24 hrs) in Guinea pig at 100 mg/kg, po. The series is classed as ADME, organism-based, Cavia porcellus. Also on record: time < 24 hr, dose 100 mg/kg, route oral. To be noted: in vivo. An outline of the steps:
as §6

In series [11] the target is T2, COX2. As to the kind of experiment: Inhibition of recombinant human N-terminal His-tagged COX2 expressed in baculovirus infected Sf21 insect cells assessed as decrease in PGE2 release at 10 uM using arachidonic acid as substrate preincubated for 15 mins followed by arachidonic acid addition measured after 5 mins relative to control. To be noted: probe arachidonic acid.

The target of series [12] is T1, Prostaglandin E synthase (Homo sapiens). As to the kind of experiment: Inhibition of recombinant human mPGES-1 expressed in CHO cells assessed as reduction in PGE2 formation at 10 uM using PGH2 a substrate preincubated for 10 mins followed by substrate addition measured after 1 min relative to control. The series is classed as cell-based. The procedure, abridged: as §4

The subject of the next series is Cavia porcellus. As to the kind of experiment: Analgesic activity in Dunkin Hartley guinea pig hyperalgesia pain model assessed as inhibition of LPS-induced thermal hyperalgesia at 200 mg/kg, po qd administered 4 hrs prior to LPS stimulation measured after 4.5 hrs by plantar test relative to control. Format: functional. The procedure, abridged: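 LPS was injected into the guinea pig plantar to induce thermal hyperalgesia, and compound was given orally. Response is expressed as % hyperalgesia, with a saline-injected naive group as 0% and the vehicle-treated LPS group as 100%. Values are mean ± SEM, n = 8 per dose group.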

A short description of series [13]: Plasma concentration in Dunkin Hartley guinea pig model of LPS-induced thermal hyperalgesia pain at 200 mg/kg, po qd measured 7 hrs post dose by LC/MS/MS analysis. The series is classed as ADME, organism-based, Cavia porcellus. An outline of the steps: as §5

CYP3A4, sequence (P08684 whole entry): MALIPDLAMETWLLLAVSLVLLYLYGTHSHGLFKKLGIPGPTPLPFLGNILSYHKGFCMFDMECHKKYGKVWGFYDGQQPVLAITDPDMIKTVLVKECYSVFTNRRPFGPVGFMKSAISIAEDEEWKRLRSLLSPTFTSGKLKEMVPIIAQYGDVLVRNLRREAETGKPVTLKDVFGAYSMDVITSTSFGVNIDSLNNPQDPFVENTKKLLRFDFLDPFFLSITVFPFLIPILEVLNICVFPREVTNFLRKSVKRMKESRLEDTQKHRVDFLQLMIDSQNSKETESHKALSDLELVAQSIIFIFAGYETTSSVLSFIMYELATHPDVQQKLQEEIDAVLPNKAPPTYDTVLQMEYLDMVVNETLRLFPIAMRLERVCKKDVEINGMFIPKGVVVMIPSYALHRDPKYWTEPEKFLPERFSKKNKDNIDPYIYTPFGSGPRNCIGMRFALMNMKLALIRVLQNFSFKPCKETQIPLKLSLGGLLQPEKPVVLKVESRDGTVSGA
CYP2D6, sequence (P10635 whole entry, canonical isoform): as the sequence (P10635 whole entry) above

In the case of `CC1(C)Oc2cc(C#Cc3cc(Cl)ccc3F)ccc2-c2[nH]c(-c3c(F)cccc3Cl)nc21`, the inhibition at 20 min, 10 µM was 26.6% at CYP2D6, 33.3% on CYP2C9 and 31% at CYP3A4. Besides, the remaining at 1 h, 1 µM in series [1] is 73%. Moreover, in series [2], the Tmax worked out at 4 h. For the same compound, the IC50 in series [3] worked out at 0.06 µM. The compound also gave a half-life in series [4] of 6.77 h. In series [5], this compound displayed a maximum concentration (Cmax) of 1180 ng/mL.
Consider `CC1(C)Oc2cc(-c3cccc(OC(F)(F)F)c3)ccc2-c2[nH]c(-c3c(F)cccc3Cl)nc21`, for which the inhibition in series [6] was determined as 97.9%; in series [12], 91.8%. In addition, the “inhibition (INH)” value at Cytochrome P450 2D6 is recorded as “Not Active”. The remaining at 1 h, 1 µM in series [1] worked out at 80%. The inhibition at 5 min, 1 µM on COX2 [7] worked out at 2.37%. The inhibition at 20 min, 10 µM on CYP2C9 was 45.4%; on CYP3A4, 8.4%. Also, the Tmax is 4 h in [2] and 24 h in series [9]. Moreover, the concentration at 7 h in series [8] is 0.00922 µM; in series [13], 7.5 to 7.54 µM. For the same compound, the 50% inhibitory concentration (IC50) in series [3] was found to be 6.75 µM. Moreover, in series [4], the half-life was 11.2 h. This compound also displayed an AUC(0-t) at 24 h in series [10] of 13400 ng·h/mL. At COX2 [11], the inhibition at 5 min, 10 µM amounted to 24.2%. In addition, in series [5], the Cmax was 826 ng/mL. Besides, the inhibition in vivo at 200 mg/kg with Cavia porcellus worked out at 38%.

(Values after ChEMBL document CHEMBL4028818, “Tricyclic 4,4-dimethyl-3,4-dihydrochromeno[3,4-d]imidazole derivatives as microsomal prostaglandin E2 synthase-1 (mPGES-1) inhibitors: SAR and in vivo efficacy in hyperalgesia pain model” (Bioorg Med Chem Lett, 2017).)
